Bioassay records as filed in PubChem.
OX1R antag-1: antagonists of human orexin 1 receptor (OX1R); O43613; OX1R-expressing cells, FRET antagonist read-out; inhibition, % at 6.6 µM; hit rate 1.8% among 330,000; in the data active means inhibition mostly above about 38%, no sharp cut-off; inactive means mostly below about 40%;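 further: 0% = agonist challenge alone and 100% = reference antagonist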
Target sequence (O43613 whole entry, looked up): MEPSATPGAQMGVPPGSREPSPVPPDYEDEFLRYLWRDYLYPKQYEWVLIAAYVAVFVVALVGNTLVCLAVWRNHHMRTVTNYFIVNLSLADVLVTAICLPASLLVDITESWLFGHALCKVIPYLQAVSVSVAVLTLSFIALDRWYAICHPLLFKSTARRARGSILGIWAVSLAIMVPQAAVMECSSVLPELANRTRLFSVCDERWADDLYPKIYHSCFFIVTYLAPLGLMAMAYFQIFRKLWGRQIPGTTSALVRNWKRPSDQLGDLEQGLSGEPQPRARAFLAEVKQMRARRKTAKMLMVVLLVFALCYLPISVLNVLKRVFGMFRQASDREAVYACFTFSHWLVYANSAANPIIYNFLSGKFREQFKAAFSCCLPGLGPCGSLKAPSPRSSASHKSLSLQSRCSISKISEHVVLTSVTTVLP
OXTR potentiate: potentiates the human oxytocin receptor response. hit rate 0.061% among 320,000. P30559. AID 2445. activation, % at 3 µM. CHO-OTR cells, Fluo-8 calcium fluorescence, potentiator mode; 0% = oxytocin EC15, 100% = EC100;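 active means activation above that plate's cutoff, the mean activation of tested compounds plus 3 SD, cut at about 6.6% in these data, passing the limit was not always enough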;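 further: 100% uses oxytocin at 75 nM as the full agonist control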
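Assay system: CHO cell line stably expressing human OTR | Also added: Oxytocin at about EC15, sub-maximal agonist stimulus | Times: Compound 6 min at room temperature before oxytocin, 100 s read | Measured by: Fluo-8 intracellular calcium fluorescence, ex 470-495, em 515-575 nm | Controls: EC15 oxytocin alone as 0%, 75 nM oxytocin as 100%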
CHO parental Ca: counter-screen: ATP calcium response change in parental CHO cells; parental CHO-K1, ATP-induced calcium, Fluo-8 fluorescence; inhibition, % at 5.6 µM; hit rate 0.63% among 330,000;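 active means inhibition above that plate's mean sample inhibition plus 3 SD, cut at about 26% in these data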;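 further: 0% = ATP-challenged DMSO wells and 100% = DMSO wells without ATP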
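Material: parental CHO cells / Compound: single nominal dose of 5.6 µM per compound / Signal: Fluo-8 fluorescence / Replicates: singlicate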
V1aR counter: activates human V1a receptor in oxytocin agonist counter-screen. hit rate 0.25% among 320,000. P37288. CHO-V1R cells, Fluo-8 calcium fluorescence, agonist mode; 0% DMSO, 100% 3 nM vasopressin. activation, % at 3 µM;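 active means activation above the mean activation of all tested compounds plus 3 SD, per screening run, cut at about 20% in these data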;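 further: signal is peak over basal fluorescence ratio across a 100 second FLIPR read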
OXTR ag: human OXTR agonism. CHO-OTR cells, Fluo-8 calcium fluorescence; normalized: DMSO 0%, oxytocin 100%. hit rate 0.32% among 320,000. P30559. activation, % at 3 µM;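 active means activation above the mean of all tested compounds plus 3 SD, cutoff set per screening run, cut at about 20% in these data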;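 further: peak over basal fluorescence ratio from a 100 s FLIPR kinetic read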
OX1R antag-2: blocks the human orexin 1 receptor; CHO/OX1R cells, Fluo-8 calcium fluorescence, orexin A; inhibition, % at 5 µM; hit rate 0.43% among 330,000; AID 434989;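 active means inhibition above its plate's threshold, mean inhibition of all tested compounds on the plate plus 3 SD, cut at about 37% in these data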;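 further: 0% = orexin A challenge wells and 100% = SB-334867-A antagonist wells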
OX1R HTRF conf: confirmation of human orexin 1 receptor antagonists, HTRF format. shares compounds with OX1R antag-1. OX1R-expressing cells, HTRF antagonist assay. inhibition, % at 6.6 µM. hit rate 49% among 1,800; in the data active means inhibition above about 55%;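 further: CHO cells expressing OX1R stimulated with orexin A at about EC80; 0% = agonist challenge alone and 100% = reference antagonist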
CHO-K1 HTRF cnt: counter-screen for OX1R antagonists: effect in parental CHO-K1 cells. shares compounds with OX1R antag-1. HTRF counterscreen. inhibition, % at 6.6 µM. hit rate 48% among 1,800; in the data active means inhibition above about 17%;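 further: 0% = agonist challenge with vehicle and 100% = vehicle alone without agonist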
Numbers without * were called inactive. Most compounds without a hit are left out; they make up all but 2.7% or so of the library.

For O=C(CSc1nc2ccccc2c2nc3ccccc3n12)NCc1ccco1 the results were OX1R antag-1 81*, OXTR potentiate -4, CHO parental Ca -17, V1aR counter 0, OXTR ag -1, OX1R antag-2 -4, OX1R HTRF conf 62* and CHO-K1 HTRF cnt 5.
`COc1ccc(/C=C2/NC(=O)CNC2=O)cc1` gave OX1R antag-1 34, OXTR potentiate -6, CHO parental Ca 3, V1aR counter 1, OXTR ag 0 and OX1R antag-2 -11.
`c1ccc2c(c1)oc1c(NCc3ccc4c(c3)OCO4)ncnc12` gave OX1R antag-1 88*, OXTR potentiate -16, CHO parental Ca 19, V1aR counter 8, OXTR ag 6, OX1R antag-2 29, OX1R HTRF conf 82* and CHO-K1 HTRF cnt 4.
For O=C(OCc1nc2ccsc2c(=O)[nH]1)c1ccccc1 the results were OX1R antag-1 14, OXTR potentiate 1, CHO parental Ca -7, V1aR counter 0, OXTR ag 0 and OX1R antag-2 -6.
`CN(C(=O)CSc1ncc(C(F)(F)F)cc1Cl)c1c(N)n(Cc2ccccc2)c(=O)[nH]c1=O` gave OX1R antag-1 89*, OXTR potentiate 0, CHO parental Ca -2, V1aR counter -1, OXTR ag -1, OX1R antag-2 20, OX1R HTRF conf 68* and CHO-K1 HTRF cnt 4.
Screening Cc1ncc(CO)c2c1Oc1nc(-c3ccccc3)nc(SCC(=O)N(C)c3ccccc3)c1C2 returned OX1R antag-1 16, OXTR potentiate -13, CHO parental Ca -13, V1aR counter 3, OXTR ag 1 and OX1R antag-2 7.
`CN(C)c1ccc(N=Nc2nc3ccccc3n2C)cc1` gave OX1R antag-1 106*, OXTR potentiate -10, CHO parental Ca -9, V1aR counter -1, OXTR ag -2, OX1R antag-2 15, OX1R HTRF conf 107* and CHO-K1 HTRF cnt 29*.
For CCCCCN(C(=O)CCC(=O)OCC(=O)N(CC)C1CCCCC1)c1c(N)n(CCCC)c(=O)[nH]c1=O the results were OX1R antag-1 19, OXTR potentiate -6, CHO parental Ca 0, V1aR counter 0, OXTR ag 0 and OX1R antag-2 -12.
`Cc1cccn2c(=O)c3cc(C(=O)NCc4ccco4)c(=N)n(C(C)C)c3nc12` gave OX1R antag-1 38, OXTR potentiate -6, CHO parental Ca -26, V1aR counter -1, OXTR ag -2 and OX1R antag-2 -30.
CN(C)CCC1CCN(c2cc(C#N)c(C#N)cc2[N+](=O)[O-])CC1 was read as OX1R antag-1 118*, OXTR potentiate 2, CHO parental Ca -16, V1aR counter 6, OXTR ag 1, OX1R antag-2 -11, OX1R HTRF conf 53 and CHO-K1 HTRF cnt 54*.
For Cc1ccc(C(=O)N(C)Cc2nc3ccccc3c(=O)[nH]2)cc1NC(=O)c1ccco1 the results were OX1R antag-1 8, OXTR potentiate -4, CHO parental Ca -14, V1aR counter 1, OXTR ag 1 and OX1R antag-2 -14.
`Cc1ccc(CN(Cc2ccccc2)C(=S)NCC(=O)NCc2cccnc2)o1` gave OX1R antag-1 10, OXTR potentiate -17, CHO parental Ca 5, V1aR counter 0, OXTR ag 0 and OX1R antag-2 -20.
Screening CCOC(=O)[C@H]1[C@H]2COc3ccc(Br)cc3[C@@H]2N2C(=O)CN(Cc3ccccc3)C(=O)[C@@]12C returned OX1R antag-1 5, OXTR potentiate -3, CHO parental Ca -29, V1aR counter 0, OXTR ag 1 and OX1R antag-2 -29.
Screening CCOC(=O)c1c(C)nc2c3ccccc3ccn12 returned OX1R antag-1 90*, OXTR potentiate -8, CHO parental Ca -20, V1aR counter 1, OXTR ag -2, OX1R antag-2 1, OX1R HTRF conf 58* and CHO-K1 HTRF cnt -6.
Screening Cc1ccc(NC(=O)C(c2ccccc2)N2CCN(CC(=O)NC3CC3)CC2)cc1 (stereo unspecified) returned OX1R antag-1 5, OXTR potentiate -2, CHO parental Ca -6, V1aR counter 0, OXTR ag 0 and OX1R antag-2 -22.
For Nc1nnc(-c2cccc([N+](=O)[O-])c2)s1 the results were OX1R antag-1 111*, OXTR potentiate -1, CHO parental Ca -6, V1aR counter 4, OXTR ag 0, OX1R antag-2 -4, OX1R HTRF conf 35 and CHO-K1 HTRF cnt 40*.
`COc1ccc(C(=O)CSc2n[nH]c(=O)[nH]c2=O)cc1` gave OX1R antag-1 13, OXTR potentiate -6, CHO parental Ca 9, V1aR counter 0, OXTR ag 1 and OX1R antag-2 -15.
NC(=S)N/N=C/c1ccc2cccc(OCc3ccccc3)c2n1 was read as OX1R antag-1 21, OXTR potentiate -5, CHO parental Ca -12, V1aR counter 4, OXTR ag 0 and OX1R antag-2 -13.
COCCCn1cnc2oc3nc4ccccc4nc3c2c1=O was read as OX1R antag-1 85*, OXTR potentiate -3, CHO parental Ca -4, V1aR counter 0, OXTR ag 0, OX1R antag-2 -3, OX1R HTRF conf 67* and CHO-K1 HTRF cnt 107*.
For CCC1(CC)NC(=O)N(CC(=O)N2CCc3ccccc32)C1=O the results were OX1R antag-1 8, OXTR potentiate 4, CHO parental Ca -10, V1aR counter -1, OXTR ag 1 and OX1R antag-2 -18.
`CC1(C)CC(=O)C2=C(C1)OC(N)=C([N+](=O)[O-])C2c1cccs1` (stereo unspecified) gave OX1R antag-1 15, OXTR potentiate 3, CHO parental Ca -8, V1aR counter 0, OXTR ag -1 and OX1R antag-2 -13.
For CCOC(=O)c1ccc(Nc2nc(-c3cccnc3)nc3ccccc23)cc1 the results were OX1R antag-1 78*, OXTR potentiate -10, CHO parental Ca -9, V1aR counter -1, OXTR ag -3, OX1R antag-2 -8, OX1R HTRF conf 21 and CHO-K1 HTRF cnt 8.
For [O-][n+]1onc2c3ccnnc3ccc21 the results were OX1R antag-1 150*, OXTR potentiate -10, CHO parental Ca -9, V1aR counter 2, OXTR ag 0, OX1R antag-2 1, OX1R HTRF conf 50 and CHO-K1 HTRF cnt 83*.
CCCCn1c(N)c(N(CCOC)C(=O)C2CC(=O)N(c3ccc(CC)cc3)C2)c(=O)[nH]c1=O (stereo unspecified) was read as OX1R antag-1 0, OXTR potentiate 0, CHO parental Ca 0, V1aR counter 0, OXTR ag 0 and OX1R antag-2 -8.
